Data reported in ChEMBL document CHEMBL1921716, “Discovery of N-[2-hydroxy-6-(4-methoxybenzamido)phenyl]-4- (4-methyl-1,4-diazepan-1-yl)benzamide (darexaban, YM150) as a potent and orally available factor Xa inhibitor” (J Med Chem, 2011).

Assays:
Coagulation factor X [1] = target: T1, Coagulation factor X (Homo sapiens, UniProt P00742); assay: Inhibition of human factor 10A using chromogenic substrate S2222 by absorbance measurement at 405 nm
Coagulation factor X [2] = target: T1, Coagulation factor X; assay: Inhibition of human factor 10A using chromogenic substrate S2222 by dixon plot analysis
Method in brief: (§1)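 Human enzymes were used at final concentrations of 4.2 mU/mL FXa, 0.20 U/mL thrombin, 1.0 U/mL trypsin and 1.7 mU/mL plasma kallikrein. Substrates were S-2222 (FXa, trypsin), S-2238 (thrombin) and S-2302 (kallikrein). Reactions were started by adding enzyme, and hydrolysis was followed at 405 nm at 37 °C. Mode of inhibition came from Lineweaver–Burk plots and Ki from Dixon plots at several substrate concentrations. Values are means of four determinations.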

Plasma [3] = assay: Anticoagulant activity in human plasma assessed as concentration required to double the clotting time by coagulometric analysis; format: functional
Method in brief: (§2)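 Citrated blood was spun at 3000 rpm for 10 min to give platelet-poor plasma, stored at −40 °C. Prothrombin time was read on a coagulometer at 37 °C with thromboplastin and compared with a distilled-water control. CT2 (concentration doubling clotting time) was estimated from each concentration–response curve. Each measurement was done three times and reported as the mean.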

Trypsin = Trypsin (Homo sapiens, UniProt P07477+P07478+P35030); assay: Inhibition of human trypsin using chromogenic substrate S2222 by dixon plot analysis plot; format: protein assay
Method in brief: as §1

Plasma [4] = assay: Anticoagulant activity in mouse plasma assessed as concentration required to double the clotting time by coagulometric analysis; format: functional
Method in brief: as §2

Plasma kallikrein = Plasma kallikrein (Homo sapiens, UniProt P03952); assay: Inhibition of human plasma kallikrein using chromogenic substrate S2302 by dixon plot analysis
Chain of Plasma kallikrein (P03952 20-390 limits assumed): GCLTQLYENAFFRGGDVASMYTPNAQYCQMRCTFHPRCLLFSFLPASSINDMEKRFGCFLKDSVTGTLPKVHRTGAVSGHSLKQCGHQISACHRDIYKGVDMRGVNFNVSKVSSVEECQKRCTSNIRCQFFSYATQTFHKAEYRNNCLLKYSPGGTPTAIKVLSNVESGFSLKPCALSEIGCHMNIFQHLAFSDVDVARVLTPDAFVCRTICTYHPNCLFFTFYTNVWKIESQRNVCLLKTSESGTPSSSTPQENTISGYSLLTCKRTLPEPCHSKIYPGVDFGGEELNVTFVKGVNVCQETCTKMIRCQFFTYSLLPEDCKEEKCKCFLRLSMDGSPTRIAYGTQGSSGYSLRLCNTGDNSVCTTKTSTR
Chain of Plasma kallikrein (P03952 391-638 limits assumed): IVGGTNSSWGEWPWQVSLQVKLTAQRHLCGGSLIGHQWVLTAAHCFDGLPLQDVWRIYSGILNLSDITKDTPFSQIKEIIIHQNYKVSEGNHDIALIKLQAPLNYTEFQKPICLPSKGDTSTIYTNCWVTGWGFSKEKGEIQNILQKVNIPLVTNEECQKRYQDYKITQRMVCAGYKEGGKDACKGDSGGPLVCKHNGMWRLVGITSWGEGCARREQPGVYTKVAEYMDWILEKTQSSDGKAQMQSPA
Method in brief: as §1

[5] = Effective permeability of the compound after 2 hrs by PAMPA at pH 6.5; format: ADME; details: read-out: Peff
Method in brief: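 Compound from a 10 mM DMSO stock was diluted to a final concentration of about 50 μM in buffer containing 10% DMSO. Donor was pH 6.5 and acceptor pH 7.4, separated by a filter coated with 20% lecithin in dodecane. Plates were incubated 2 h at 25 °C in saturated humidity. Both compartments were quantified by UV at 270–400 nm against standards, with mass balance, to give Pe (n = 2).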

Rattus norvegicus [6] = assay: Tmax in F344/DuCrlCrlj rat at 100 mg/kg, po assessed as 3-[(4-methoxybenzoyl)amino]-2-{[4-(4-methyl-1,4-diazepan- 1-yl)benzoyl]amino}phenyl beta-D-glucopyranosiduronic acid level after 24 hrs by LC-MS/MS analysis; format: ADME, organism-based; design: dose 100 mg/kg, route oral; details: in vivo
Method in brief: (§3)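 Male F344/DuCrlCrlj rats, 6 weeks old and nonfasted, received a single oral dose of 100 mg/kg as the monomaleate salt suspended in 0.5% methylcellulose, dose given as free form. Three rats per time point were bled at 0.5, 1, 2, 4, 8 and 24 h. Plasma was deproteinized with acetonitrile containing internal standards, and parent and glucuronide were measured by LC-MS/MS.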

[7] = Intrinsic clearance in CD1 mouse liver microsomes assessed as compound remaining at 0.2 uM after 30 mins; format: ADME, Microsome
Rattus norvegicus [8] = assay: AUC (0 to 24 hrs) in F344/DuCrlCrlj rat at 100 mg/kg, po assessed as 3-[(4-methoxybenzoyl)amino]-2-{[4-(4-methyl-1,4-diazepan- 1-yl)benzoyl]amino}phenyl beta-D-glucopyranosiduronic acid level after 24 hrs by LC-MS/MS analysis; format: ADME, organism-based, Plasma; design: time < 24 hr, dose 100 mg/kg, route oral; details: in vivo
Method in brief: as §3

Rattus norvegicus [9] = assay: Cmax in F344/DuCrlCrlj rat at 100 mg/kg, po assessed as 3-[(4-methoxybenzoyl)amino]-2-{[4-(4-methyl-1,4-diazepan- 1-yl)benzoyl]amino}phenyl beta-D-glucopyranosiduronic acid level after 24 hrs by LC-MS/MS analysis; format: ADME, organism-based; design: dose 100 mg/kg, route oral; details: in vivo
Method in brief: as §3

Prothrombin = Prothrombin (Homo sapiens, UniProt P00734); assay: Inhibition of human thrombin using chromogenic substrate S2238 by dixon plot analysis
Method in brief: as §1

[10] = Cmax in F344/DuCrlCrlj rat at 100 mg/kg, po; format: ADME, organism-based; design: dose 100 mg/kg, route oral; details: in vivo
Method in brief: as §3

[11] = AUC (0 to 24 hrs) in F344/DuCrlCrlj rat at 100 mg/kg, po; format: ADME, organism-based; design: time < 24 hr, dose 100 mg/kg, route oral; details: plasma
Method in brief: as §3

[12] = Tmax in F344/DuCrlCrlj rat at 100 mg/kg, po; format: ADME, organism-based; design: dose 100 mg/kg, route oral; details: in vivo
Method in brief: as §3

Mus musculus [13] = assay: Anticoagulant activity in mouse assessed as prothrombin time at 100 mg/kg, po measured after 0.5 hrs by coagulometric analysis relative to control; format: functional, ICR
Mus musculus [14] = assay: Anticoagulant activity in mouse assessed as prothrombin time at 100 mg/kg, po measured after 2 hrs by coagulometric analysis relative to control; format: functional, ICR

T1 sequence (P00742 41-179 limits assumed): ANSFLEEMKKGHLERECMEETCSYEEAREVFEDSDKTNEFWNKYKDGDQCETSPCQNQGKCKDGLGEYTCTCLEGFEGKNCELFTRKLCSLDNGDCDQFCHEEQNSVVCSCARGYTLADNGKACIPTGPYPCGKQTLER
T1 sequence (P00742 235-488 limits assumed): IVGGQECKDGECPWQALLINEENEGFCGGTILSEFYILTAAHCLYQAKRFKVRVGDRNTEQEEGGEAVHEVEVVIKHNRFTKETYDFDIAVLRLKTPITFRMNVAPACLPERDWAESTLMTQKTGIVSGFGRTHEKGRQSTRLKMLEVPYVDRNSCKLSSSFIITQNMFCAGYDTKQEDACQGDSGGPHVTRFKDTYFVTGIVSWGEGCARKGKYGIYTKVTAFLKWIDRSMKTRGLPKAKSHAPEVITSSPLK

Row | SMILES | IC50 (Coagulation factor X [1]) [nM] | CD (Plasma [4]) [µM] | fold change (FC) (Mus musculus [13]) | fold change (FC) (Mus musculus [14]) | also measured
1 | COc1ccc(C(=O)Nc2ccc(OC)cc2NC(=O)c2ccc(OC)cc2)cc1 | 6220 |  |  |  | 
2 | COc1ccc(C(=O)Nc2cccc(O)c2NC(=O)c2ccc(N3CCCN(C)CC3)cc2)cc1.O=C(O)/C=C\C(=O)O |  |  |  |  | Cmax [10]: 175 ng/mL; AUC(0-t) at 24 h [11]: 1290 ng·h/mL; Tmax [12]: 2 h
3 | CSc1ccc(C(=O)Nc2cccc(O)c2NC(=O)c2ccc(N3CCCN(C)CC3)cc2)cc1 | 1440 |  |  |  | 
4 | COc1ccc(C(=O)Nc2cc(OC)ccc2NC(=O)c2ccc(N3CCCN(C)CC3)cc2)cc1 | 118 | 7.1 | 1.25 | 1.34 | 
5 | COc1ccc(C(=O)Nc2ccc(O)cc2NC(=O)c2ccc(N3CCCN(C)CC3)cc2)cc1 | 50.3 | 1.4 | 1.04 | 1 | Papp at 2 h [5]: < 0.3 ×10⁻⁶ cm/s; CLint scaled at 0.2 µM [7]: 1700 mL/min/kg
6 | COc1ccc(C(=O)Nc2cccc(OCCO)c2NC(=O)c2ccc(N3CCCN(C)CC3)cc2)cc1 | 106 | 3 | 1.36 | 1.31 | 
7 | CN1CCCN(c2ccc(C(=O)Nc3c(O)cccc3NC(=O)c3ccc(O)cc3)cc2)CC1 | 6140 |  |  |  | 
8 | CN1CCCN(c2ccc(C(=O)Nc3c(O)cccc3NC(=O)c3ccc(Cl)cc3)cc2)CC1 | 64.2 | 5.3 | 1.42 | 1.32 | 
9 | COc1ccc(NC(=O)c2ccccc2NC(=O)c2ccc(N3CCCN(C)CC3)cc2)cc1 | 140 | 5.9 | 1.02 | 0.98 | 
10 | COc1ccc(C(=O)Nc2ccc(OC)cc2NC(=O)c2ccc(N3CCCN(C)CC3)cc2)cc1 | 73.4 | 7.5 | 1.35 | 1.38 | 
11 | CN1CCCN(c2ccc(C(=O)Nc3c(O)cccc3NC(=O)c3ccc(Br)cc3)cc2)CC1 | 59.8 | 6.7 | 1.41 | 1.62 | 
12 | COc1ccc(C(=O)Nc2cccc(F)c2NC(=O)c2ccc(N3CCCN(C)CC3)cc2)cc1 | 155 | 4.3 | 1.43 | 1.22 | 

Further molecules by falling IC50 (Coagulation factor X [1]), results first:

Row | IC50 (Coagulation factor X [1]) [nM] | SMILES | CD (Plasma [4]) [µM] | fold change (FC) (Mus musculus [13]) | fold change (FC) (Mus musculus [14]) | also measured
13 | 4220 | COc1ccc(C(=O)Nc2ccccc2NC(=O)c2ccc(OC)cc2)cc1 |  |  |  | 
14 | 539 | COc1ccc(C(=O)Nc2ccccc2C(=O)Nc2ccc(N3CCCN(C)CC3)cc2)cc1 |  |  |  | 
15 | 349 | CN1CCCN(c2ccc(C(=O)Nc3c(O)cccc3NC(=O)c3ccc(F)cc3)cc2)CC1 |  |  |  | 
16 | 213 | COc1ccc(C(=O)Nc2c(NC(=O)c3ccc(N4CCCN(C)CC4)cc3)cccc2OC)cc1 | 13 |  |  | 
17 | 157 | COc1ccc(C(=O)Nc2cc(O)ccc2NC(=O)c2ccc(N3CCCN(C)CC3)cc2)cc1 | 4.7 | 1.02 | 1.01 | 
18 | 123 | COc1ccc(C(=O)Nc2cccc(OCC(=O)O)c2NC(=O)c2ccc(N3CCCN(C)CC3)cc2)cc1 | 2.8 | 0.99 | 0.98 | 
19 | 103 | COc1ccc(C(=O)Nc2ccccc2NC(=O)c2ccc(N3CCCN(C)CC3)cc2)cc1 | 2.8 | 1.38 | 1.39 | Papp at 2 h [5]: 42 ×10⁻⁶ cm/s; CLint scaled at 0.2 µM [7]: 2050 mL/min/kg
20 | 99.2 | COc1ccc(C(=O)Nc2cccc(C(=O)O)c2NC(=O)c2ccc(N3CCCN(C)CC3)cc2)cc1 | 9 | 1.05 | 1.08 | 
21 | 86.1 | COc1ccc(C(=O)Nc2cccc(O)c2NC(=O)c2ccc(N3CCCN(C)CC3)cc2)s1 | 3.8 | 2.17 | 1.9 | 
22 | 62.6 | COc1ccc(C(=O)Nc2cccc(OC)c2NC(=O)c2ccc(N3CCCN(C)CC3)cc2)cc1 | 3.7 | 1.5 | 1.32 | Papp at 2 h [5]: 47.5 ×10⁻⁶ cm/s; CLint scaled at 0.2 µM [7]: 2200 mL/min/kg
23 | 54.6 | COc1ccc(C(=O)Nc2cccc(O)c2NC(=O)c2ccc(N3CCCN(C)CC3)cc2)cc1 [DAREXABAN] | 4.1 | 3.49 | 2.09 | Ki (Coagulation factor X [2]): 31 nM; CD (Plasma [3]): 1.2 µM; Ki (Trypsin): > 100000 nM; Ki (Plasma kallikrein): 11000 nM; Papp at 2 h [5]: 30 ×10⁻⁶ cm/s; CLint scaled at 0.2 µM [7]: 1910 mL/min/kg; Ki (Prothrombin): > 100000 nM
24 | 41.4 | CN1CCCN(c2ccc(C(=O)Nc3c(O)cccc3NC(=O)c3ccc(Br)s3)cc2)CC1 | 7.1 | 1.53 | 1.22 | 
25 | 41.3 | CN1CCCN(c2ccc(C(=O)Nc3c(O)cccc3NC(=O)c3ccc(Cl)s3)cc2)CC1 | 5.8 | 1.48 | 1.27 | 
26 | 31.1 | COc1ccc(C(=O)Nc2ccc(C(=O)O)cc2NC(=O)c2ccc(N3CCCN(C)CC3)cc2)cc1 | 1.7 | 1 | 1 | 
27 | 28.6 | COc1ccc(C(=O)Nc2cccc(O[C@@H]3O[C@H](C(=O)O)[C@@H](O)[C@H](O)[C@H]3O)c2NC(=O)c2ccc(N3CCCN(C)CC3)cc2)cc1 | 2.5 |  |  | Ki (Coagulation factor X [2]): 20 nM; CD (Plasma [3]): 0.95 µM; Ki (Trypsin): > 100000 nM; Ki (Plasma kallikrein): 17000 nM; Papp at 2 h [5]: < 0.2 ×10⁻⁶ cm/s; Tmax (Rattus norvegicus [6]): 0.5 h; CLint scaled at 0.2 µM [7]: 90.6 mL/min/kg; AUC (Rattus norvegicus [8]): 38539.2 ng·h/mL; Cmax (Rattus norvegicus [9]): 9439.5 ng/mL; Ki (Prothrombin): > 100000 nM
